These results are taken from ChEMBL document CHEMBL1146462, “New communesin derivatives from the fungus Penicillium sp. derived from the Mediterranean sponge Axinella verrucosa” (J Nat Prod, 2004).

As a reminder, the LC50 is the concentration that kills 50% of the test population.

The subject of data set [1] is U-937. Briefly: Antiproliferative activity against human U937 cells after 48 hrs by MTT assay. The following applies: U-937, 48 h, read-out: ED50 (the source's name). Format: functional. In a few lines:
(§1)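 Human leukemia cell lines were tested for antiproliferative activity by MTT assay and by radioactive thymidine incorporation. Results are given as ED₅₀ in μg/mL.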
On the technique in general: Tetrazolium dyes change colour on reduction, which living cells bring about.

The test system of data set [2] is THP-1. In words: Antiproliferative activity against human THP1 cells after 48 hrs by MTT assay. In kind it is functional. The following applies: THP-1, 48 h, read-out: ED50 (the source's name). The method in brief: as §1
Data set [3] in a line: Antiproliferative activity against human NAMALWA cells after 48 hrs by MTT assay. Format: functional. The following applies: NAMALVA, read-out: ED50 (the source's name). In a few lines:
as §1

Data set [4] relates to MOLT-3. In words: Antiproliferative activity against human MOLT3 cells after 48 hrs by MTT assay. Format: functional. The following applies: MOLT-3, 48 h, read-out: ED50 (the source's name). In a few lines:
as §1

Data set [5] concerns L-428. Briefly: Antiproliferative activity against human L428 cells after 48 hrs by MTT assay. Format: functional. In a few lines:
as §1

Data set [6] can be described thus: Antiproliferative activity against human SUP-B15 cells after 48 hrs by MTT assay. Format: functional. The following applies: SUP-B15, 48 h, read-out: ED50 (the source's name). In a few lines:
as §1

Data set [7] in a line: Toxicity in Artemia salina. In kind it is organism-based. The following applies: in vivo.

Converted amounts (≈) assume the structure as drawn. The source made the active and inactive calls. The calls are words filed in the database; no cut-off is given here. A value given as a limit tells only on which side of the number the result lay.

As for `C/C=C/C=C/C(=O)N1CC[C@@]23c4ccccc4N[C@@H]4N(C)c5cccc6c5[C@@]42CCN([C@@H]13)[C@@H]6[C@H]1OC1(C)C` [COMMUNESIN B], the EC50 is 10.4 µg/mL (≈ 20.4 µM) in data set [1]; 11.4 µg/mL (≈ 22.4 µM) in data set [2]; 9.9 µg/mL (≈ 19.5 µM) in data set [3]; 8.1 µg/mL (≈ 15.9 µM) in data set [4]; above 20 µg/mL in data set [5] (L-428, 48 h, read-out: ED50 (the source's name)); 7.2 µg/mL (≈ 14.2 µM) in data set [6]. This compound displayed an LC50 in data set [7] of 0.3 µg/mL (≈ 0.59 µM).

As for `C/C=C/C=C/C(=O)N1CC[C@@]23c4ccccc4N[C@@H]4Nc5cccc6c5[C@@]42CCN([C@@H]13)[C@@H]6[C@H]1OC1(C)C` [COMMUNESIN C], the EC50 in data set [1] was determined as 11.3 µg/mL (≈ 22.8 µM); in data set [2], 13.1 µg/mL (≈ 26.5 µM); in data set [3] it was 8.2 µg/mL (≈ 16.6 µM); in data set [4], 8.6 µg/mL (≈ 17.4 µM); in data set [6], 10.8 µg/mL (≈ 21.8 µM). The outcome in data set [5] was inactive. Further, in data set [7], the median lethal concentration (LC50) was 1.96 µg/mL (≈ 3.96 µM).

Take `C/C=C/C=C/C(=O)N1CC[C@@]23c4ccccc4N[C@@H]4N(C=O)c5cccc6c5[C@@]42CCN([C@@H]13)[C@@H]6[C@H]1OC1(C)C` [COMMUNESIN D]: the EC50 in data set [1] turned out to be 13.1 µg/mL (≈ 25.1 µM); in data set [2] it was 16.2 µg/mL (≈ 31 µM); in data set [3] it was 14.6 µg/mL (≈ 27.9 µM); in data set [4], 9.9 µg/mL (≈ 18.9 µM); in data set [6] it was 9 µg/mL (≈ 17.2 µM). For the same compound, the outcome in data set [5] was inactive. In data set [7], the LC50 is 0.57 µg/mL (≈ 1.09 µM).
